Screens: PubChem BioAssay, several laboratories
Hits are enriched below; roughly 2.6% of the tested compounds scored in any of these assays.
PolyA_inh – inhibitors of polyadenylation in S. cerevisiae. 0.02% of 300,000 active. activity score, % at 12 µM. S. cerevisiae SKY197-pL101 polyadenylation reporter, beta-gal luminescence; efflux-impaired pdr1/pdr3 knockout yeast; score 100 = 6 SD above DMSO;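 active = lowest replicate activity score at least 50, where 100 means six control SD above control mean; inconclusive = lowest score under 50 but half or more replicates reach 50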;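 also: yeast exposed to compound for 9 h at 30 °C; higher score means more reporter readthrough which indicates perturbed polyadenylation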
CHT_block – inhibitors of human choline transporter CHT | CHT-expressing cells, membrane potential dye, choline response; active compounds read low | B-score at 10 µM | AID 488975 | 0.86% of 310,000 active;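 active = B-score over 3 SD under the library average, and starting fluorescence ratio not unusually high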;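 also: choline stimulus applied at its EC90 after an EC20 pre-addition; B-score computed on integrated fluorescence ratio after choline addition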
Target sequence (Q9GZV3 whole entry, looked up): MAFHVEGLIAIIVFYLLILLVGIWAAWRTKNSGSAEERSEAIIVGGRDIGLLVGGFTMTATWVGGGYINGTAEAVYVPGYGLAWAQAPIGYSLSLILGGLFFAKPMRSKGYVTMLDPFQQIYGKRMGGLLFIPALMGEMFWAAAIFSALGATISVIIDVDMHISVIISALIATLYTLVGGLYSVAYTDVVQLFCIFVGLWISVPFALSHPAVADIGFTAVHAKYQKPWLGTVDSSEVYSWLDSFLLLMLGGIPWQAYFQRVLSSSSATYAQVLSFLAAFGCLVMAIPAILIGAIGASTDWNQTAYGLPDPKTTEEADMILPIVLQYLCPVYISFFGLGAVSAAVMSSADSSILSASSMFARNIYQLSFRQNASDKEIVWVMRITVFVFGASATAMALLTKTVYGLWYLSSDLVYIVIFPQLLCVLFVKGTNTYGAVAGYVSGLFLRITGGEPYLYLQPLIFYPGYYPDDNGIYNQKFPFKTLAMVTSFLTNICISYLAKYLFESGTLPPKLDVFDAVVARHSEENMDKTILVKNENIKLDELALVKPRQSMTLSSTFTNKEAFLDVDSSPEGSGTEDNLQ
T_cruzi_inh – blocks replication of Trypanosoma cruzi; T. cruzi beta-gal in NIH3T3, luminescence, 90 h; inhibition, % (test concentration not listed); AID 1885; 1.4% of 300,000 active;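 active = mean inhibition across valid replicates above about 55%, limit read from the data; inconclusive = mean below that limit but half or more replicates reach it; inactive = mean below it, under half of replicates reach it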;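 also: signal also drops with host cell toxicity which is not excluded here; higher percent means less beta-gal luminescence so fewer parasites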
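Test system: β-gal T. cruzi (Tulahuen C4) inside NIH/3T3 cells / Quantity: 5,000 cells/well / Measured by: luminescence from GalScreen with 0.05% NP40, read after 60 min / Medium: DMEM plus 2% FBS / Measure: parasite load inhibition, % / Reagent: Tulahuen C4 trypomastigotes, 5000/well / Schedule: co-culture of at least 90 h after 3 h attachment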
CHT_allo_act – allosteric activators of human choline transporter CHT; Q9GZV3; CHT-expressing cells, membrane potential dye, choline EC20; active compounds read high; LV-AA mutant CHT in HEK293 cells; B-score at 10 µM; 0.49% of 310,000 active; AID 488977;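 active = initial fluorescence not abnormally high and integrated response B-score, plate-corrected, over 3 SD above library mean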
CHT_act_confirm – human CHT activation, confirmatory screen. shares compounds with CHT_allo_act. CHT-expressing cells, membrane potential dye fluorescence (FDSS); % of choline EC20–EC90 response window; HEK293 expressing CHT LV-AA mutant; choline added at its EC20. activation, % at 10 µM. 91% of 2,500 active;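 active = primary screen active, with duplicate mean activation above negative control mean plus 3 SD, cut at about 11% in these data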
HEK293_MP_dye – counter-screen for CHT activators: effect in parental HEK293 cells; shares compounds with CHT_allo_act; membrane potential dye fluorescence (FDSS); measured after EC20 choline addition; ratio readout change at 10 µM, hits read low; 62% of 2,500 active;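 active = duplicate-averaged ratio beyond 3 SD from buffer wells, up or down, though filed actives are nearly all decreases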
Numbers stand for hits; . = inactive; ? = inconclusive; / = not tested or not shown.

SMILES PolyA_inh CHT_block T_cruzi_inh CHT_allo_act CHT_act_confirm HEK293_MP_dye
O=C(c1ccco1)c1cn(Cc2ccc(Cl)cc2)c2ccccc12 . . . . 18.3 .
COc1ccc(NC(=O)N2C[C@@H]3C[C@@H](C2)c2cccc(=O)n2C3)cc1 ? . . . / /
O=[N+]([O-])[N-][n+]1cnn(Cc2ccc(Cl)cc2)c1 . . . . / /
COC(=O)c1c2[n+](cc3cc(OC)c(OC)cc13)CCc1cc(OC)c(OC)cc1-2 . . . . 44.4 -48.9
CC(=O)c1cn(Cc2ccc(F)cc2)c2ccccc12 . . . . / /
